This is a sample that favours compounds with a hit; in the whole collection about 4.1% have one here.
Apaf-1 inh: human Apaf-1 inhibition; O14727; reconstituted apoptosome caspase-3 activity, DEVD-Rh110 fluorescence; inhibition, % at 20 µM; 330,000 tested, 0.71% active; active = inhibition of at least 40% at 20 µM;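 note: plate controls were DMSO wells for no effect and DEVD-CHO caspase inhibitor wells for full effect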
Target sequence (O14727 whole entry, looked up): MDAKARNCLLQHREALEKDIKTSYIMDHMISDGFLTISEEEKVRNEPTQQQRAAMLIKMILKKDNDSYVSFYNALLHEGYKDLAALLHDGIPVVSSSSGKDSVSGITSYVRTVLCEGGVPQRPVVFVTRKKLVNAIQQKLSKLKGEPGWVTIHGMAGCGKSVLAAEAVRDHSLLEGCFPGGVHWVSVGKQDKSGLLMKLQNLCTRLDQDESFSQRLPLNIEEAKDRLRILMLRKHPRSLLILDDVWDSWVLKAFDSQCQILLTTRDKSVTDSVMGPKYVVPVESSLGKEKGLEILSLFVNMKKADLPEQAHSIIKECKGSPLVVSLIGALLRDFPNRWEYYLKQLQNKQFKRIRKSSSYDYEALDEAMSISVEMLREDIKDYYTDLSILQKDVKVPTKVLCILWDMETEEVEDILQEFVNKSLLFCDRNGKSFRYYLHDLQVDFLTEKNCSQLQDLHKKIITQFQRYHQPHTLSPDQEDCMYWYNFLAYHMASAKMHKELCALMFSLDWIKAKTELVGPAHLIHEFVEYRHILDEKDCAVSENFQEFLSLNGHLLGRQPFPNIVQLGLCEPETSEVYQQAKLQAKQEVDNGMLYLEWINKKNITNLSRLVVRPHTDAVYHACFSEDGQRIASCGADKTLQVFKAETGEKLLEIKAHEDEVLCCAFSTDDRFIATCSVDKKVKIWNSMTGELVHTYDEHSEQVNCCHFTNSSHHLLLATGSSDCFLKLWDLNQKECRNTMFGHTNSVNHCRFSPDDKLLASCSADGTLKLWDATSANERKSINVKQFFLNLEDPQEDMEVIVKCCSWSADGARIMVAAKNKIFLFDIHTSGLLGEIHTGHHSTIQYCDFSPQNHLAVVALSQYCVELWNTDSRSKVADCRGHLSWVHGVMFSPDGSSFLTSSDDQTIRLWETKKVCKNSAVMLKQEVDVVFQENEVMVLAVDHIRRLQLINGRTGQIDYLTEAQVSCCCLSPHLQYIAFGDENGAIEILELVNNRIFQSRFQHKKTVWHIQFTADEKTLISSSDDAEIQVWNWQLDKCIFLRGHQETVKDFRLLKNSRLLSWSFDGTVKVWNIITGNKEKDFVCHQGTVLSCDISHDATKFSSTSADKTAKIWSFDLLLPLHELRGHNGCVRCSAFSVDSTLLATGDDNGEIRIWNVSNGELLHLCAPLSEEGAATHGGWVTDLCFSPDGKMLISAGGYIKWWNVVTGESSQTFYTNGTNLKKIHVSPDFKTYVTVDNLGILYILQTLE
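Material: reconstituted apoptosome with Apaf-1, cytochrome c, caspase-9, procaspase-3, dATP; medium: pH 7.5 Hepes buffer with CHAPS, BSA, DTT; also added: cytochrome c and DEVD-Rh110 substrate; timing: 30 min plus 50 min, RT; signal: Rh110 fluorescence intensity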
XBP1 UPR activ: activators of adaptive arm of unfolded protein response (XBP1). CHO-XBP1 luciferase reporter, IRE1-XBP1 UPR activation, luminescence; percent of tunicamycin response, DMSO as zero. activation, % at 20 µM. 330,000 tested, 0.33% active. AID 463104;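 active = versus positive control, 20 µM dose yields 30% or more activation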;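 note: 100% = tunicamycin at 10 µg/mL and 0% = DMSO only wells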
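Assay system: IRE1-XBP1 luciferase reporter CHO line. Input: 1000 cells/well. Buffer or medium: F12 with 10% serum. Doses: 20 µM, 1% DMSO. Times: overnight seeding at 37 °C, 6 h compound treatment at 37 °C. Technique: Steady-Glo luciferase glow luminescence, 10 min after reagent addition.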
UBC13 inh: blocks human UBC13 polyubiquitin chain formation. P61088. TR-FRET. inhibition, % at 20 µM. 330,000 tested, 0.47% active. AID 485273; in the data active = inhibition above about 45%, passing the limit was not always enough
CHOP UPR activ: apoptotic UPR (CHOP) activation; 330,000 tested, 0.34% active; CHO-CHOP luciferase reporter, luminescence; percent of tunicamycin response over DMSO baseline; activation, % at 10 µM;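 active = at 10 µM dose, activation of 40% or more, normalized to positive control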;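 note: 100% = tunicamycin at 10 µg/mL and 0% = DMSO alone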
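System: CHO-CHOP luciferase reporter cell line | Buffer or medium: F12 medium containing 10% fetal bovine serum | Doses: One dose, 10 µM in 0.5% DMSO | Times: 6 h compound exposure at 37 °C after overnight seeding | Signal: Luciferase luminescence | Read-out: % activation vs tunicamycin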
Mdm2 MdmX PPI: inhibitors of human Mdm2/MdmX interaction; SaOS-2 split-luciferase Mdm2/MdmX complementation, luminescence; inhibition, % at 8 µM; 330,000 tested, 3% active; AID 485346;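 active = inhibition of at least 50% at 8 µM in the primary screen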
Mdm2 MdmX conf: confirmation of human Mdm2/MdmX interaction inhibitors. shares compounds with Mdm2 MdmX PPI. Mdm2-MdmX binding, luminescent assay. inhibition, % at 8 µM. 10,000 tested, 55% active; in the data active = inhibition above about 40%
FLuc counter: counter-screen for Mdm2/MdmX inhibitors: full-length luciferase; shares compounds with Mdm2 MdmX PPI; SaOS-2 full-length luciferase counterscreen, luminescence; inhibition, % at 8 µM; 6,200 tested, 77% active;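 active = mean inhibition at 8 µM reaching about 37%, which flags the compound as non-specific, limit read from the data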;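 note: p53-null SaOS-2 cells with luciferase driven by a doxycycline-inducible promoter; compound on cells about two nights before reading with doxycycline added after day one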
An asterisk follows results filed as active; x = no result given.

SMILES | Apaf-1 inh | XBP1 UPR activ | UBC13 inh | CHOP UPR activ | Mdm2 MdmX PPI | Mdm2 MdmX conf | FLuc counter
COc1ccc(N2CCN(CC(=O)Nc3ncc(C)s3)CC2)cc1 | 2.8 | -4.6 | 0.1 | 0.9 | -9.1 | x | x
Cc1cccc(C)c1NC(=O)C1CSC2(C)CCC(=O)N12 (configuration not stated) | -0.3 | -2.2 | 2.7 | 1.3 | 6.6 | x | x
CCCn1c(N)c(Sc2ccccc2[N+](=O)[O-])c(=O)n(CCC)c1=O | 4.7 | -4.9 | -3.9 | -0.3 | 9.7 | x | x
CCCCN1C(=N)N([C@@H](C)CN2CCC[C@H]2CN2C(N)=NC[C@@H]2Cc2ccccc2)C[C@H]1Cc1ccccc1 | 23.7 | -2.0 | 28.0 | 0.4 | -19.2 | x | x
COC(=O)c1ccc(NC(=O)C2CCCN2C(=O)OCc2ccccc2)cc1 (configuration not stated) | 5.7 | -1.8 | -4.7 | 0.6 | -7.1 | x | x
O=c1[nH]c2ccc([N+](=O)[O-])cc2nc1/C=C(\O)c1ccccc1 | 2.3 | 3.0 | -25.4 | 3.1 | 80.7* | -8.2 | x
O=C(Cn1c(=O)oc2cc(S(=O)(=O)N3CCCCC3)ccc21)N1CCc2ccccc21 | 9.9 | 35.4* | -12.9 | 21.9 | 58.6* | -0.1 | x
COc1ccc(C(=O)NCc2ccccc2CN2CCCC2)cc1S(=O)(=O)N1CCOCC1 | -6.5 | -3.3 | -0.2 | 1.1 | 36.0 | x | x
Cc1cc(C)c2c(=O)[nH]c(SCC(=O)Nc3cccc(S(=O)(=O)N(C)C)c3)nc2n1 | 2.4 | 0.3 | -10.0 | 0.1 | 29.1 | x | x
CC(C(=O)N(C)c1ccccc1)N1CCN(C(=O)c2ccccc2)CC1 (configuration not stated) | -3.3 | -2.0 | 2.2 | 1.2 | -12.1 | x | x
Cc1cc(NC(=O)Nc2cccc([N+](=O)[O-])c2)no1 | 0.6 | 1.1 | -5.6 | 1.1 | 12.7 | x | x
Clc1ccc(-n2nnnc2-c2cnc3ccc(Cl)cc3c2-c2ccccc2)cc1 | 22.9 | 5.0 | -1.1 | 0.8 | 61.4* | 38.5 | x
c1csc(CNc2ncnc3ccc(-c4ccoc4)cc23)c1 | 0.4 | -1.9 | 2.0 | -0.9 | 65.4* | 66.5* | 21.4
CC(C)C[C@H]1CN=C(Nc2ccccc2)N1CC1CCCC1 | -6.4 | 0.3 | 5.0 | -1.2 | 13.1 | x | x
COc1cc(/C=C2/SC(=O)N(Cc3ccccc3Cl)C2=O)ccc1OCc1ccncc1 | 33.8 | 12.3 | -19.7 | -1.7 | 50.7* | 20.5 | x
CC(=O)Nc1ccc(S(=O)(=O)Nc2nc3ccccc3nc2N2CCCC2)cc1 | 9.7 | -0.2 | -3.2 | -1.6 | 24.7 | x | x
C=C1C(O)[C@@H]2O[C@]3(CC[C@H](/C=C/C(C)[C@@H]4CC(C)=CC5(O[C@H](C[C@@](C)(O)CO)CCC5O)O4)O3)CC[C@H]2O[C@@H]1C(O)CC(C)[C@H]1OC2(CCCCO2)CCC1C (some centres not stated) | -6.0 | 4.3 | 12.2 | 16.5 | 87.7* | 89.8* | 33.4
Cc1ccc(/C=N/NC(=O)c2cc(-c3cccnc3)nc3ccccc23)cc1 | 0.2 | 16.5 | 9.6 | 0.7 | 53.9* | 40.5* | 48.2*
CCCn1c(SCC(=O)c2cc(C)n(-c3cc(C)on3)c2C)n[nH]c1=O | 3.7 | -1.8 | -0.4 | 0.1 | 19.6 | x | x
CCOC(=O)c1c(NC(=S)NCc2ccccc2)sc2c1CCN(C(=O)OCC)C2 | 9.1 | 6.5 | 8.7 | 4.4 | -3.1 | x | x
Cc1cc(Br)ccc1NC(=O)CNC(=O)Cn1ncc(Cl)c(Cl)c1=O | 13.0 | -8.3 | 5.0 | 23.5 | 97.3* | 99.2* | 47.8*
COC(=O)c1cc2sc(Cl)cc2n1Cc1nc(-c2ccccc2)oc1C | -0.5 | -4.8 | 7.2 | -0.5 | 34.1 | x | x
CC1=NN(c2ccc(C)cc2)C(=O)/C1=C/c1ccc(-c2cc([N+](=O)[O-])ccc2O)o1 | 15.0 | 0.1 | -66.1 | 2.0 | 66.5* | 31.4 | x
C=CCNc1oc(-c2ccc(Cl)cc2)nc1C#N | 13.8 | 0.0 | -42.2 | 5.3 | 50.1* | 5.5 | x
Cc1cc(OCC(=O)N2CCN(c3ccccc3)CC2)c2c(C)cc(=O)oc2c1 | 1.3 | 2.6 | -7.4 | 3.1 | 76.0* | 6.8 | x
SMILES | Apaf-1 inh | XBP1 UPR activ | UBC13 inh | CHOP UPR activ | Mdm2 MdmX PPI | Mdm2 MdmX conf | FLuc counter
CC1CN(C(NC(=O)C(C)(C)C)C(Cl)(Cl)Cl)CC(C)O1 (configuration not stated) | 0.0 | -1.0 | -3.5 | -0.1 | -20.5 | x | x
O=c1[nH]c(=O)n(Cc2ccco2)c2c1C(C(F)(F)F)(C(F)(F)F)N=C(c1ccc(F)cc1)N2 | 5.8 | 4.9 | -5.3 | 3.7 | 65.4* | 83.9* | 58.0*
CCN(CC)CCN(C(=O)CCS(=O)(=O)c1ccccc1)c1nc2cc(C)cc(C)c2s1 | 35.0 | -0.6 | 9.0 | 2.2 | 8.2 | x | x
CNc1cc(CSc2ccc(Cl)cc2)nc(C)n1 | 1.3 | 0.7 | 8.2 | 5.0 | -34.5 | x | x
O=C(O)COc1ccccc1C(Nc1cccnc1)c1cc(Cl)c2cccnc2c1O (configuration not stated) | 14.5 | -2.5 | -20.4 | -1.6 | -15.2 | x | x
N#Cc1c(N)n(-c2cccc(O)c2)c2nc3ccccc3nc12 | -16.9 | -1.6 | 6.1 | 1.0 | 10.1 | x | x
O=S(=O)(Nc1nc2ccccc2nc1Nc1ccc2c(c1)OCO2)c1ccc(F)cc1 | 4.0 | -0.1 | -13.6 | -0.9 | 50.1* | 26.7 | x
O=C(NCCCN1CCCC1=O)c1ccc(Cl)c(Cl)c1 | -7.6 | -0.2 | 12.5 | 3.0 | -26.2 | x | x
COC(=O)N1CCc2c(sc(NC(=O)C3=COCCO3)c2C#N)C1 | -1.9 | 1.3 | -2.9 | 3.7 | 55.7* | 75.5* | 65.7*
C[C@]12CCC(=O)CC1=CCC1C3CC=C(C#N)[C@@]3(C)CC[C@@]12O (some centres not stated) | 3.1 | 4.3 | -4.5 | 0.0 | 16.4 | x | x
Nc1nc(CCl)nc(N(c2ccccc2)c2ccccc2)n1 | 4.4 | 0.5 | -2.8 | 11.3 | 93.9* | 94.7* | 38.2*
Cn1cccc1C(=O)NC(=O)COC(=O)c1ccc(S(C)(=O)=O)c([N+](=O)[O-])c1 | 12.9 | -8.0 | -8.5 | -7.3 | 64.2* | 40.0 | 40.0*
CC(C)(C)OC(=O)NCCCC1=CC2=CC(=O)C(C)(OC(=O)C3CCCC3)C(=O)C2=CO1 (configuration not stated) | 17.1 | -2.1 | -58.8 | -2.2 | 4.6 | x | x
C/C(=C/CCC(C)(O)C1CC[C@@]2(C)[C@@H]3CC=C4[C@@H](CC[C@H](O[C@H]5O[C@@H](CO)[C@H](O)[C@@H](O)[C@@H]5O)C4(C)C)[C@]3(C)C(=O)C[C@]12C)CO[C@@H]1O[C@H](CO)[C@@H](O)[C@H](O)[C@H]1O (some centres not stated) | -0.5 | -2.4 | 4.8 | 0.6 | -7.1 | x | x
CCOC(=O)c1c(NC(=S)N2CCOCC2)sc2c1CCN(C(=O)OCC)C2 | -1.2 | 20.6 | 1.6 | 10.3 | 51.3* | -0.3 | x
OCCNCc1c(OCc2ccc(Cl)cc2)ccc2ccccc12 | 6.0 | -1.9 | 14.6 | 1.0 | 53.0* | 41.2* | 70.0*

Bioassay records deposited in PubChem by Sanford-Burnham Center for Chemical Genomics.
